Screening results deposited in PubChem by The Scripps Research Institute Molecular Screening Center.
CHRM5 antagonist = human M5 muscarinic receptor antagonists, primary screen, CHO cells, Fluo-8 calcium fluorescence. CHO-hM5 cells, ACh EC80. Muscarinic acetylcholine receptor M5 (Homo sapiens), P08912. 360,000 tested, 0.59% active. AID 624040, 2012. inhibition, % at 3 µM;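 active = inhibition above a per-plate cutoff, the mean of that plate's test compounds plus 3 SD, cut at about 27% in these data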
CHRM4 agonist = human M4 muscarinic receptor agonists, primary screen, CHO-K1 cells, Fluo-8 calcium fluorescence. 360,000 tested, 0.14% active. CHO-K1 hM4/Gqi5; vehicle 0%, full acetylcholine response 100%. activation, % at 3 µM. Muscarinic acetylcholine receptor M4 (Homo sapiens), P08173. AID 624127, 2012;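 active = activation above the run mean over all test wells plus 3 SD, cut at about 32% in these data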;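 note: peak over basal fluorescence ratio per well then scaled between controls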
Target sequence (P08173 whole entry, looked up): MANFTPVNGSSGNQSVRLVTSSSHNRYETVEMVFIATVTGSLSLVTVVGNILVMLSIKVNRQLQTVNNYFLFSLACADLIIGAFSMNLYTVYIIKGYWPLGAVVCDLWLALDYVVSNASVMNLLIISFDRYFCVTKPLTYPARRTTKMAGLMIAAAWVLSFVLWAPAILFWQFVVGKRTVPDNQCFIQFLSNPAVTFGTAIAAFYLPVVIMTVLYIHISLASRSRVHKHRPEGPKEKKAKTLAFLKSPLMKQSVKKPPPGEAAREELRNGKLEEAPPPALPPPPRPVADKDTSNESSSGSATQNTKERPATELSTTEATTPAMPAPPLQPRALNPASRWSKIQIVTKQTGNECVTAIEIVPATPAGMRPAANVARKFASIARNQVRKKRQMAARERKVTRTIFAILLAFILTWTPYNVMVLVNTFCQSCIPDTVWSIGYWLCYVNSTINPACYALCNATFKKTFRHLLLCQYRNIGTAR
CHRM4 PAM = human M4 muscarinic receptor positive allosteric modulators, primary screen, CHO-K1 cells, Fluo-8 calcium fluorescence; activation, % at 3 µM; CHO-K1 hM4/Gqi5, ACh EC20; 0% = ACh EC20, 100% = maximal ACh; 360,000 tested, 0.4% active;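 active = activation above its plate's cutoff, the mean activation of sample wells plus 3 SD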
M5 ag = human M5 muscarinic receptor agonists, primary screen, CHO-K1 cells, Fluo-8 calcium fluorescence; Muscarinic acetylcholine receptor M5 (Homo sapiens), P08912; CHO-K1 hM5 cells; 0% DMSO wells, 100% maximal acetylcholine response; activation, % at 3 µM; 360,000 tested, 0.19% active; AID 624037, 2012;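 active = activation above the run's mean over test compounds plus 3 SD, cut at about 23% in these data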;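 note: signal is peak over basal fluorescence ratio across the kinetic read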
M4 antag = human M4 muscarinic receptor antagonists, primary screen, CHO cells, Fluo-8 calcium fluorescence. CHO-hM4 cells, ACh EC80. inhibition, % at 3 µM. 360,000 tested, 0.73% active;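 active = inhibition above its plate's cutoff, the mean inhibition of sample wells plus 3 SD, cut at about 27% in these data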
M5 PAM = human M5 muscarinic receptor positive allosteric modulators, primary screen, CHO-K1 cells, Fluo-8 calcium fluorescence | Muscarinic acetylcholine receptor M5 (Homo sapiens), P08912 | CHO-K1 hM5, ACh EC20 PAM; 0% = ACh EC20, 100% = ACh EC100 | activation, % at 3 µM | 360,000 tested, 0.3% active | AID 624038, 2012;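 active = activation above the run cutoff, the mean activation of all test compounds plus 3 SD, cut at about 18% in these data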
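system = human M5 receptor in CHO-K1 cells | reagent = EC20 acetylcholine as agonist stimulus | compound dosing = single-point, 3 µM nominal | incubation = Fluo-8 loading 80 min at 37 °C plus 30 min room temperature | detection = Fluo-8 calcium dye fluorescence, kinetic read | benchmarks = low control EC20 acetylcholine (0%), high control EC100 acetylcholine (100%)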
Large screens that a line does not name were inactive. Hits are enriched below; roughly 1.8% of the tested compounds scored in any of these assays.

O=C(Nc1nnc(COc2ccccc2)s1)c1ccco1	CHRM4 PAM 16
Cc1cc(C(=O)NCc2cccnc2)n(-c2ccccc2)n1	M4 antag 34.8
O=C(O)CCN1C(=O)C2C3C=CC(C3)C2C1=O (configuration not stated)	none
Cc1ccc(-c2cc(C(=O)Nc3cnn(C(C)C)c3)no2)cc1	M5 ag 26
Cc1ccc(-n2c(-c3ccccc3)c[n+]3c2CCc2ccccc2-3)c(C)c1	CHRM5 antagonist 34.8
Cn1cnc([N+](=O)[O-])c1Sc1nc(N)nc2c1ncn2Cc1ccccc1	none
NC(=O)Cn1cnc2nc3n(c2c1=O)CCC3	none
N#CC1=C(SCC(=O)NC2CC2)NC(=O)C(C#N)C12CCCCC2 (configuration not stated)	none
CC1CCN(S(=O)(=O)c2nnc(NC(=O)c3cccc(Cl)c3)s2)CC1	none
COc1ccc(-c2c(-c3ccsc3)oc3c2C(O)CCC3)cn1 (configuration not stated)	none
COc1cc2ccccc2nn1	none
C#CCOCCOCCOCCNc1nc(N2CCN(C(=O)[C@H](CCC(=O)O)n3cc(C(N)CO)nn3)CC2)nc(N2CCN(C(=O)[C@H](CCC(=O)O)n3cc(C(N)[C@H](C)CC)nn3)CC2)n1 (some centres not stated)	none
O=C(Nc1ccc(Cl)cc1)Nc1cc([N+](=O)[O-])ccc1F	none
CC(C)N(C)c1ncnc2c1ncn2[C@H]1CN(C2CCCC2)C[C@@H](CO)O1	none
CC(=O)Nc1cccc(NC(=O)C2CCCN2C(=O)Nc2cccc(C)c2)c1 (configuration not stated)	none
Clc1ccc(Sc2ccc(/C=N/n3cnnc3)o2)cc1	CHRM4 PAM 24
CN1CCN(C(=O)CCN2C(=O)c3ccccc3C2=O)CC1	none
COCn1c(-c2ccccc2)nc2ccccc21	CHRM4 PAM 29
S=C(NCCCc1cnc[nH]1)NCCCN(Cc1ccc(Cl)cc1)c1ccc(Br)cn1	none
O=C(COC(=O)c1cccs1)NCC1CCCO1 (configuration not stated)	none
CN(C)CCOC(=O)C1(c2ccccc2)CCCC1	CHRM5 antagonist 86, M4 antag 77
COc1ccc(C(=O)c2sc3nc(-c4ccccc4)ccc3c2N)cc1	CHRM5 antagonist 34.0
Cc1ccc(/C=N/NC(=O)NC2CCCCC2)o1	none
O=C(COC(=O)CCc1ccccc1)Nc1cc(S(=O)(=O)N2CCOCC2)ccc1N1CCCC1	none
COc1ccc(-n2c(/C=C(\C)O)nc(=O)c3c(C)cc(C)nc32)cc1	CHRM4 PAM 34
CCN(c1ccc(C)cc1C)S(=O)(=O)c1nnc(NC(=O)c2ccco2)s1	none
CCOC(=O)c1c(NC(=O)CSc2nnc(-c3ccco3)o2)sc(C(C)=O)c1C	none
Cc1ccc(-c2csc(NC(=O)c3ccc4c(=O)n5c(nc4c3)CCCCC5)n2)cc1	CHRM4 PAM 23
Brc1ccc(NC(c2ccccc2)c2ccncc2)cc1 (configuration not stated)	none
CCN(CC)CC(=O)N1c2ccccc2Sc2ccc(Cl)cc21	CHRM5 antagonist 96.9, M4 antag 85.4
CCOc1cc(-c2noc(N)c2C#N)cc(OCC)c1OCC	none
O=C(O)/C=C/C(=O)N1CCN(C(c2ccccc2)c2ccccc2)CC1	CHRM5 antagonist 27, M4 antag 30
COc1ccccc1C(=O)N1CCN(C(=O)[C@H]2O[C@@H](n3ccc(=O)[nH]c3=O)[C@H](O)[C@@H]2O)CC1	CHRM4 PAM 21
CN(C(=O)CO/N=C/c1ccc(OC(F)F)cc1)C1CCS(=O)(=O)C1 (configuration not stated)	M5 PAM 19
O=C(Nc1ccc(F)cc1)Nc1ccccc1NS(=O)(=O)c1cccs1	none
CCOC(=O)C1=C(COC(=O)CNS(=O)(=O)c2ccc(C)c(C)c2)NC(=O)NC1C (configuration not stated)	none
CN(C)c1ccc(/C=C/c2nc3ccccc3c(=O)n2CCO)cc1	CHRM4 agonist 42
Nc1nc(SCc2ccccc2[N+](=O)[O-])c2ncn(Cc3ccccc3)c2n1	M4 antag 40.3
N#Cc1cccc(NC(=O)CC2CCCC2)c1	none
COP(=O)(OC)OC(C(=O)c1ccccc1)c1ccc(Cl)cc1 (configuration not stated)	none
COc1ccc2c(n1)Sc1nc3ccccc3nc1N2	CHRM4 agonist 54.3, M5 ag 30.9
CC(C)=CC(=O)O[C@@H]1Cc2c(ccc3ccc(=O)oc23)OC1(C)C	M5 PAM 25.4
CCn1c(=O)c2cc(C(=O)NCCN(C)C)sc2c2ccccc21	M5 PAM 19.1
COC(=O)C(NC(=O)c1ccccc1Cl)(Nc1ncc(S(=O)(=O)c2ccc([N+](=O)[O-])cc2)s1)C(F)(F)F (configuration not stated)	M5 ag 32.8
CC(C(=O)NCC1(c2ccccc2)CCCC1)N1CCCC1 (configuration not stated)	M4 antag 42.8
CCCCn1nc(C(=O)N2CCN(S(=O)(=O)c3ccccc3)CC2)c2ccccc2c1=O	none
O=C(O)CCC(=O)NNc1ncnc2ccccc12	none
COc1ccc(/C=C/CN2CCC(Oc3ccc(C(=O)N4CCCCC4)cc3)CC2)cc1	CHRM5 antagonist 35, M4 antag 31
O=C(CCCc1ccccc1)NCCCN1CCOCC1	none
CCc1cccc(NS(=O)(=O)c2c(C)nc3sc(CC)nn3c2=O)c1	CHRM5 antagonist 30.1, M4 antag 29.4
CN1CC(=O)N(CC(=O)NCc2ccc(F)cc2)c2ccccc2C1=O	none
C[C@@H]1CC[C@]2(O[C@H](CCO)C[C@@H](O)[C@@H]2O)O1	M5 PAM 24.9
CCCCNC(=S)NCC(c1ccccc1)c1c[nH]c2ccccc12 (configuration not stated)	none
Oc1ccc(N=Nc2ccc3c(c2)OCCO3)c2ncccc12	CHRM5 antagonist 36, CHRM4 agonist 37, M5 ag 28, M4 antag 30
Cc1ccc(OCC(=O)NCCNC(=O)c2ccc(C)nc2)cc1	none
CCN(CC)CCOC(=O)c1ccc(NC(=O)C2(c3ccccc3)CCCC2)cc1	CHRM5 antagonist 36
